In ChEMBL document CHEMBL1177703, “Design and synthesis of novel xyloketal derivatives and their vasorelaxing activities in rat thoracic aorta and angiogenic activities in zebrafish angiogenesis screen” (J Med Chem, 2010) one finds EC50, Activity and Angiogenic activity data, which are given here for 22 molecules.

Structures can show the parent of a compound that is named as a salt. Active and inactive are the calls of the source. The rule behind the calls is not given here.

The subject of data set [1] is Aorta. The experiment in a line: Vasorelaxant activity in Sprague-Dawley rat endothelium intact thoracic aortic rings assessed as inhibition of KPSS-induced contraction. The data set is classed as functional, tissue-based. The procedure, abridged:
(§1)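 Rat thoracic aortic rings (2-3 mm) held in Krebs bicarbonate at 37 °C, pH 7.4, gassed with 95% O2/5% CO2. Endothelium accepted as intact with >80% relaxation to 1 μM ACh after 1 μM phenylephrine, and as denuded with no ACh response. Rings precontracted with KCl (30 mM intact, 25 mM denuded). Cumulative curves 0.5-200 μM, vehicle 2% DMSO, one curve per ring; EC50 derived.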

In data set [2] the test system is Aorta. The experiment in a line: Vasorelaxant activity in Sprague-Dawley rat endothelium denuded thoracic aortic rings assessed as inhibition of KCL-induced contraction. The data set is classed as functional, tissue-based. The procedure, abridged: as §1
The test system of data set [3] is HUVEC. The data set is described as follows: Cytotoxicity against HUVEC assessed as cell viability > 200 uM after 24 hrs by MTT assay. The note with it: human. The data set is classed as cell-based.
Data set [4] concerns HUVEC. The experiment in a line: Protection against oxidatively modified low density lipoprotein-induced cell injury in HUVEC assessed as cell viability at 20 uM pretreated for 30 mins before oxLDL challenge measured after 24 hrs by MTT assay. The data set is classed as functional, cell-based. The note with it: Homo sapiens. The essentials: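 HUVECs pretreated 30 min with 20 μM compound, then given oxLDL (150 μg/mL) or vehicle for 24 h. MTT added and absorbance read at 570 nm after 4 h. Mean ± SD, n = 6.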
A general note: Tetrazolium assays rely on reduction of a dye to a coloured formazan, in cell work by metabolically active cells.

Data set [5] is filed under the species Danio rerio. The experiment in a line: Angiogenic activity in zebrafish embryo at 100 uM after 72 hrs by microscopical analysis.
The species entered for data set [6] is Danio rerio. The data set is described as follows: Angiogenic activity in zebrafish embryo after 72 hrs by microscopical analysis.
In data set [7] the test system is HUVEC. The data set is described as follows: Induction of nitric oxide production in HUVEC at 20 uM after 24 hrs by griess reaction. The data set is classed as functional, cell-based. The note with it: Homo sapiens. The essentials:
(§2)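 HUVECs preincubated 24 h with 20 μM compound, alone or together with 100 μM L-NAME. Nitrite in 100 μL medium mixed 1:1 with Griess reagent for 15 min, absorbance read at 540 nm, quantified against a NaNO2 standard curve run with each experiment. Samples in triplicate; mean ± SD, n = 6.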
(In general: Nitrite, measured by Griess reagent, commonly stands in for NO production.)

The subject of data set [8] is HUVEC. The experiment in a line: Induction of nitric oxide production in HUVEC at 20 uM after 24 hrs by griess reaction in presence of L-NAME. The data set is classed as functional, cell-based. The note with it: Homo sapiens. The procedure, abridged: as §2

For the molecule `CCCCCCOc1cc2c(c3c1C[C@@H]1[C@@H](C)CO[C@]1(C)O3)C[C@@H]1[C@@H](C)CO[C@]1(C)O2` [XYLOKETAL B HEXYL ETHER], the EC50 in data set [1] and in data set [2] was greater than 200 µM throughout. The Activity result in data set [3] is listed as “Non-toxic”.

Take `CCCCOc1cc2c(c3c1C[C@@H]1[C@@H](C)CO[C@]1(C)O3)C[C@@H]1[C@@H](C)CO[C@]1(C)O2` [XYLOKETAL B BUTYL ETHER]: the EC50 (commonly the concentration that produces a half-maximal response) in data set [1] was 111 µM; in data set [2] it was greater than 200 µM. Moreover, in data set [3], the Activity result is “Non-toxic”.

Take `C[C@H]1CO[C@]2(C)Oc3cc(OC/C=C/c4ccccc4)c4c(c3C[C@H]12)O[C@@]1(C)OC[C@H](C)[C@H]1C4` [XYLOKETAL B CINNAMYL ETHER]: the EC50 in data set [1] was 64 µM; in data set [2], greater than 200 µM. For the same molecule, the Activity result in data set [3] is reported as “Non-toxic”.

On to `C[C@H]1CO[C@]2(C)Oc3c(c(O)c(C(=O)O)c4c3C[C@@H]3[C@@H](C)CO[C@]3(C)O4)C[C@H]12` [XYLOKETAL B ACID], for which the EC50 in data set [1] and in data set [2] was greater than 200 µM each time. The Activity result in data set [3] was “Non-toxic”.

Turning to `CCCOc1cc2c(c3c1C[C@@H]1[C@@H](C)CO[C@]1(C)O3)C[C@@H]1[C@@H](C)CO[C@]1(C)O2` [XYLOKETAL B PROPYL ETHER], the EC50 in data set [1] amounted to 43 µM; in data set [2] it was 77 µM. In data set [4], the result was Active. Further, the Activity result in data set [3] is “Non-toxic”. Besides, in data set [5], the Angiogenic activity result was “Active”.

As for `C[C@H]1CO[C@]2(C)Oc3ccc4c(c3C[C@H]12)O[C@@]1(C)OC[C@H](C)[C@H]1C4` [DEHYDROXY XYLOKETAL B], the EC50 in data set [1] came to 55 µM; in data set [2] it was 72 µM. The Activity entry in data set [3] was “Non-toxic”.

For the molecule `COC(=O)c1c(O)c2c(c3c1O[C@@]1(C)OC[C@H](C)[C@H]1C3)O[C@@]1(C)OC[C@H](C)[C@H]1C2` [XYLOKETAL B METHYL FORMATE], the values for the EC50 in data set [1] and in data set [2] were 8 µM and 14 µM, respectively. For the same molecule, the Activity entry in data set [3] is listed as “Non-toxic”. Further, in data set [5], the Angiogenic activity entry is “Active”.

Take `CC1COC2(C)Oc3c(c4c(c5c3CC3C(C)COC3(C)O5)CC3C(C)COC3(C)O4)CC12` (racemic): the EC50 in data set [1] is 6 µM; in data set [2], 11 µM. The outcome in data set [4] was Active. The Activity entry in data set [3] is reported as “Non-toxic”. The Angiogenic activity entry in data set [5] is “Active”.

Regarding `C[C@H]1CO[C@]2(C)Oc3cccc(O)c3C[C@H]12` [DEHYDROXY XYLOKETAL H], the EC50 in data set [1] is 128 µM; in data set [2] it was greater than 200 µM. The Activity entry in data set [3] is reported as “Non-toxic”.

As to `C=C=CCOc1cc2c(c3c1C[C@@H]1[C@@H](C)CO[C@]1(C)O3)C[C@@H]1[C@@H](C)CO[C@]1(C)O2` [XYLOKETAL B ALLENIC ETHER], the values for the EC50 in data set [1] and in data set [2] were 12 µM and 11 µM, respectively. In addition, the result in data set [4] was Active. Also, the Activity result in data set [3] was “Non-toxic”. Also, the Angiogenic activity result in data set [5] was “Active”.

For `CC1COC2(C)Oc3cc(O)c4c(c3CC12)OC1(C)OCC(C)C1C4` (racemic) [(+/-)-XYLOKETAL B], the EC50 in data set [1] is 19 µM; in data set [2] it was 41 µM. For the same molecule, the outcome in data set [4] was Active. Besides, the Activity entry in data set [3] is given as “Non-toxic”. In data set [6], the Angiogenic activity entry is “Dose-dependent effect”. Moreover, the Angiogenic activity entry in data set [5] is “Active”.

As for `CNC(=O)c1c(O)c2c(c3c1O[C@@]1(C)OC[C@H](C)[C@H]1C3)O[C@@]1(C)OC[C@H](C)[C@H]1C2`, the EC50 in data set [1] stood at 9 µM; in data set [2], 15 µM. For the same molecule, in data set [3], the Activity entry is “Non-toxic”. In addition, the Angiogenic activity entry in data set [5] is “Active”.

In the case of `C[C@H]1CO[C@]2(C)Oc3c(c4c(c5c3C[C@@H]3[C@@H](C)CO[C@]3(C)O5)C[C@@H]3[C@@H](C)CO[C@]3(C)O4)C[C@H]12`, the EC50 is 12 µM in data set [1] and 31 µM in data set [2]. Moreover, the outcome in data set [7] was Active. Besides, the outcome in data set [8] was inactive. Also, the Activity result in data set [3] is “Non-toxic”. Also, the Angiogenic activity entry in data set [5] was “Active”.

For `CC1COC2(C)Oc3cc(O)cc(O)c3CC12` (racemic), the EC50 is 39 µM in data set [1] and 66 µM in data set [2]. Moreover, the result in data set [4] was Active. Also, the Activity result in data set [3] is “Non-toxic”. The Angiogenic activity result in data set [5] was “Active”.

Turning to `COC(=O)C(C)NC(=O)c1c(O)c2c(c3c1O[C@@]1(C)OC[C@H](C)[C@H]1C3)O[C@@]1(C)OC[C@H](C)[C@H]1C2` (stereo partly drawn), the EC50 in data set [1] was determined as 5 µM; in data set [2], 13 µM. For the same molecule, in data set [3], the Activity entry was “Non-toxic”. In addition, in data set [5], the Angiogenic activity entry is “Active”.

Regarding `C#CCOc1cc2c(c3c1C[C@@H]1[C@@H](C)CO[C@]1(C)O3)C[C@@H]1[C@@H](C)CO[C@]1(C)O2` [XYLOKETAL B PROPARGYL ETHER], the EC50 was determined as 23 µM in data set [1] and 22 µM in data set [2]. The outcome in data set [4] and in data set [7] was Active. Also, the outcome in data set [8] was inactive. Further, the Activity result in data set [3] is on record as “Non-toxic”. Besides, the Angiogenic activity entry in data set [5] is “Active”.

In the case of `COC1(C)CCc2c(c3c(c4c2OC(C)(OC)CC4)OC(C)(OC)CC3)O1` (stereo not drawn), the EC50 was 65 µM in data set [1] and 118 µM in data set [2]. Besides, the Activity result in data set [3] is “Non-toxic”. Further, in data set [5], the Angiogenic activity entry is “Active”.

Regarding `COc1cc2c(c3c1C[C@@H]1[C@@H](C)CO[C@]1(C)O3)C[C@@H]1[C@@H](C)CO[C@]1(C)O2` [XYLOKETAL B METHYL ETHER], the EC50 in data set [1] is 17 µM; in data set [2] it was 33 µM. The outcome in data set [4] and in data set [7] was Active. The result in data set [8] was inactive. In data set [3], the Activity entry was “Non-toxic”. The Angiogenic activity entry in data set [5] is “Active”.

Consider `COc1cc(OC)c2c(c1)O[C@@]1(C)OC[C@H](C)[C@H]1C2` [XYLOKETAL H DIMETHYL ESTER], for which the EC50 in data set [1] is 37 µM; in data set [2] it was 80 µM. The Activity entry in data set [3] is reported as “Non-toxic”.

For `C[C@H]1CO[C@]2(C)Oc3c(c(O)c(Cc4c(O)c5c(c6c4O[C@@]4(C)OC[C@H](C)[C@H]4C6)O[C@@]4(C)OC[C@H](C)[C@H]4C5)c4c3C[C@@H]3[C@@H](C)CO[C@]3(C)O4)C[C@H]12`, the EC50 in data set [1] was 87 µM; in data set [2] it was greater than 200 µM. Moreover, the Activity result in data set [3] is listed as “Non-toxic”. In data set [5], the Angiogenic activity result is “Active”.

Regarding `Cc1cc2c(c3c1C[C@@H]1[C@@H](C)CO[C@]1(C)O3)C[C@@H]1[C@@H](C)CO[C@]1(C)O2` [METHYL XYLOKETAL B], the EC50 in data set [1] is 40 µM; in data set [2] it was 52 µM. The result in data set [4] and in data set [7] was Active. The result in data set [8] was inactive. Besides, the Activity entry in data set [3] is “Non-toxic”. Further, the Angiogenic activity entry in data set [5] is “Active”.

On to `C[C@H]1CO[C@]2(C)Oc3c(c(O)c(C(N)=O)c4c3C[C@@H]3[C@@H](C)CO[C@]3(C)O4)C[C@H]12` [XYLOKETAL B FORMAMIDE], for which the EC50 in data set [1] was determined as 3 µM; in data set [2] it was 10 µM. Also, in data set [3], the Activity result was “Non-toxic”. In addition, in data set [5], the Angiogenic activity entry was “Active”.
